The text below walks through data of ChEMBL document CHEMBL3817802, “Discovery of Benzofuran Derivatives that Collaborate with Insulin-Like Growth Factor 1 (IGF-1) to Promote Neuroprotection” (J Med Chem, 2016).

Data set [1] in a line: (§1) Neuroprotective activity against serum starvation-induced cell death in Sprague-Dawley rat primary neural cells assessed as neuronal survival rate incubated for 3 days in presence of 100 ng/ml human recombinant IGF-1 by beta3-tubulin-detecting cell-ELISA relative to control. It counts as functional, cell-based. As to conditions: Primary neuron, 72 h. In a few lines: (§2)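 Primary neural cells were taken from rat hippocampal and cerebral cortical tissue and grown 4 days in serum-containing medium. They were then switched to serum-free medium for 3 days, with 100 ng/mL IGF-1 plus test agent, to induce starvation death. Neurons were counted by cell-ELISA for βIII-tubulin immunoreactivity. EC50 was reported with its 95% confidence interval.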
Background: In an ELISA, binding on a coated surface is turned into a signal by an enzyme label.

The target of another data set is CYP2C9 (Homo sapiens, UniProt P11712). Kind of data set: Inhibition of CYP2C9 in human liver microsomes at 10 uM incubated for 30 mins by HPLC analysis. It counts as ADME. For orientation: Microsomes from liver hold many membrane-bound enzymes, among them those of drug oxidation.
CYP2C9, sequence (P11712 whole entry): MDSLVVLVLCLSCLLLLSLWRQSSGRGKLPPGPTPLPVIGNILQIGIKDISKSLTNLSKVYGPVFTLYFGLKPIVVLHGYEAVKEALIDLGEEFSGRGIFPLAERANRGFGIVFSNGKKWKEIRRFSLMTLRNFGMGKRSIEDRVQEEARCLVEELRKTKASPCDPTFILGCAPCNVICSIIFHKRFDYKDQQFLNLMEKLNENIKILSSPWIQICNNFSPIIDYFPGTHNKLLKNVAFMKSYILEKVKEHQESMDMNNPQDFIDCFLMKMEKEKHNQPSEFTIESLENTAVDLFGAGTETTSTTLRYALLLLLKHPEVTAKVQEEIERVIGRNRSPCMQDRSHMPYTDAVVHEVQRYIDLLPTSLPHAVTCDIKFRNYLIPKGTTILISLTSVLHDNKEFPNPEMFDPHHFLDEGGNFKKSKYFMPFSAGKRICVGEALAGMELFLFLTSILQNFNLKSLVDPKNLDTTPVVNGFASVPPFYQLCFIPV
Data set [2] can be described thus: Metabolic clearance in human liver microsomes at 1 umol/L by LC/MS/MS analysis. It counts as ADME. The note with it: read-out: CLH.
The nature of data set [3]: Ratio of drug level in brain to plasma of Sprague-Dawley rat at 0.1 mg/kg, iv by cassette dosing measured at 1 hr by LC/MS/MS analysis. It counts as ADME, organism-based.
A short description of data set [4]: Oral bioavailability in Sprague-Dawley rat at 1 mg/kg by LC/MS/MS analysis. It counts as ADME, organism-based. The note with it: in vivo.
Data set [5] can be described thus: Neuroprotective activity against serum starvation-induced cell death in Sprague-Dawley rat primary neural cells assessed as neuronal survival rate at 1 umol/L incubated for 3 days by beta3-tubulin-detecting cell-ELISA relative to control. It counts as functional, Primary neuron. In a few lines: (§3)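 Primary neural cells from rat hippocampal and cerebral cortical tissue were grown 4 days in serum-containing medium, then 3 days serum-free to induce death, with or without IGF-1. The line's compound concentration was present during the serum-free phase. Neuron number was estimated by cell-ELISA for βIII-tubulin immunoreactivity. Data are mean ± SEM of four wells.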

In another data set the test system is Primary neuron. Described as §1. It counts as functional, cell-based. In a few lines: as §2
Data set [6] in a line: Neuroprotective activity against serum starvation-induced cell death in Sprague-Dawley rat primary neural cells assessed as neuronal survival rate at 1 umol/L incubated for 3 days in presence of 3 to 100 ng/ml human recombinant IGF-1 by beta3-tubulin-detecting cell-ELISA. It counts as functional, Primary neuron. In a few lines:
as §3

Data set [7] can be described thus: Neuroprotective activity against serum starvation-induced cell death in Sprague-Dawley rat primary neural cells assessed as neuronal survival rate at 0.33 uM incubated for 3 days in presence of 100 ng/ml human recombinant IGF-1 by beta3-tubulin-detecting cell-ELISA relative to control. It counts as functional, Primary neuron. The procedure, abridged: as §3
For the next data set, the system named is HepG2. Kind of data set: Cytotoxicity against human HepG2 cells assessed as decrease in cellular ATP content at 100 uM after 1 day. As to conditions: hepg2, 24 h. It counts as cell-based. The arrangement: scale not given: the % may be the effect or the level left.
Data set [8] in a line: Neuroprotective activity against serum starvation-induced cell death in Sprague-Dawley rat primary neural cells assessed as neuronal survival rate at 10 uM incubated for 3 days in presence of 100 ng/ml human recombinant IGF-1 by beta3-tubulin-detecting cell-ELISA relative to control. It counts as functional, Primary neuron. The procedure, abridged: as §3

Usually EC50 stands for the midpoint of the concentration-response curve. Turning to `COc1ccc(C2CN(c3c(C)c(C)c4c(c3C)CC(C)(C)O4)CCO2)cc1` (racemic), in data set [1], the half-maximal effective concentration (EC50) was found to be 370 nM.

With `COc1ccc(CN2CCN(c3c(C)c(C)c4c(c3C)CC(C)(C)O4)CC2)cc1`, the EC50 in data set [1] is 680 nM. The inhibition is the drop in the measured response relative to a control, in per cent. `COc1ccc(N2CCN(c3c(C)c(C)c4c(c3C)C(=O)C(C)(C)CO4)CC2)cc1`: in [1], the EC50 is 510 nM. Besides, at CYP2C9, the inhibition at 0.5 h, 10 µM came to 42.1%.

For `COc1ccc(N2CCN(c3c(C)c(C)c4c(c3C)C[C@@H](C)O4)CC2)cc1`, the EC50 in [1] turned out to be 440 nM. With `COc1ccc(N2CCCN(c3c(C)c(C)c4c(c3C)CC(C)(C)O4)CC2)cc1`, the microsomal CLint at 1 µM in data set [2] turned out to be 87 µL/min/mg. Besides, the EC50 in [1] turned out to be 76 nM. With `COc1ccc(N2CCN(c3c(C)c(C)c4c(c3C)C[C@](C)(CO)O4)CC2)cc1`, in data set [1], the EC50 came to 630 nM. The same measure, in the same setting: then `COc1ccc(N2CCN(c3c(C)c(C)c4c(c3C)CC(C)(C)O4)CC2)c(OC)c1`, with 390 nM; and `COc1ccc(N2CCN(c3c(C)c(C)c4c(c3C)CC(C)(C)O4)CC2)cc1OC`, with 270 nM. As to `Cc1c(C)c(N2CCN(c3ccccc3)CC2)c(C)c2c1OC(C)(C)C2`, the EC50 in data set [1] was found to be 380 nM.

With `Cc1c(C)c(N2CCN(c3ccc(Cl)cc3)CC2)c(C)c2c1OC(C)(C)C2`, in [1], the EC50 came to 660 nM. For orientation: Kp means tissue or fluid exposure divided by exposure in the circulation. Broadly, the bioavailability is dose-corrected exposure relative to a reference, in per cent. Turning to `COc1ccc(N2CCN(c3c(C)c(C)c4c(c3C)C(=O)C(C)(C)O4)CC2)cc1`, the Kp at 1 h in [3] is 3.4. The 50% effective concentration (EC50) in data set [1] amounted to 120 nM. The bioavailability in data set [4] turned out to be 42.3%. Moreover, the inhibition at 0.5 h, 10 µM at CYP2C9 worked out at 83.4%. Regarding `COc1ccc(N2CCN(c3c(C)c(C)c4c(c3C)C[C@H](C)O4)CC2)cc1`, the EC50 in [1] amounted to 460 nM. Still for that read-out and setting: with `COc1ccc(C2CN(c3c(C)c(C)c4c(c3C)CC(C)(C)O4)CCN2C)cc1` (racemic) the figure was 550 nM. Take `Cc1ccc(N2CCN(c3c(C)c(C)c4c(c3C)CC(C)(C)O4)CC2)cc1`: the microsomal CLint at 1 µM in data set [2] is 30 µL/min/mg. For the same compound, the EC50 in data set [1] was found to be 130 nM. For `COc1ccc(N2CCN(c3c(C)c(C)c4c(c3C)CC(C)(C)O4)CC2)cn1`, in data set [1], the concentration giving a half-maximal response (EC50) worked out at 620 nM.

On to `COc1ccc(N2CCN(c3c(C)c(C)c4c(c3C)CCO4)CC2)cc1`, for which, in data set [1], the EC50 came to 230 nM. Take `Cc1c(C)c(N2CCN(c3ccc(C#N)cc3)CC2)c(C)c2c1OC(C)(C)C2`: the EC50 in data set [1] was greater than 1000 nM. As to `COc1ccc(N2CCN(c3c(C)c(C)c4c(c3C)CC(C)(C)O4)CC2)cc1`, in [2], the microsomal CLint at 1 µM came to 2 µL/min/mg. In addition, the “fold change (FC)” value in data set [5] is listed as 3; in data set [6], 6; in data set [7], 3. The Kp at 1 h in [3] amounted to 2.9. Moreover, the Activity entry in the data set with Primary neuron was “Dose-dependent effect”; in the data set on HepG2 it was 93.3%. For the same compound, in data set [1], the EC50 was found to be 150 nM. Further, the inhibition at 0.5 h, 10 µM on CYP2C9 was -0.9%. For `Cc1c(C)c(N2CCN(c3ccc(F)cc3)CC2)c(C)c2c1OC(C)(C)C2`, the 50% effective concentration (EC50) in data set [1] came out at 300 nM. Consider `CC(=O)c1ccc(N2CCN(c3c(C)c(C)c4c(c3C)CC(C)(C)O4)CC2)cc1`, for which the 50% effective concentration (EC50) in [1] came out at 150 nM. Also, in the data set with HepG2, the Activity is reported as 68%. With `Cc1c(C)c(N2CCNCC2)c(C)c2c1OC(C)(C)C2`, the Survival in [8] was 20%. `COc1ccc(N2CCN(c3c(C)c(C)c4c(c3C)C[C@@](C)(CO)O4)CC2)cc1`: the EC50 in data set [1] came out at 700 nM.
